Reference: ChEMBL document CHEMBL1158383, “Synthesis and blood glucose lowering effect of novel pyridazinone substituted benzenesulfonylurea derivatives” (2009)

Key:
Rattus norvegicus [1] = experiment: Antidiabetic activity in streptozotocin-induced NIDDM Wistar albino rat model assessed as inhibition of rise of blood glucose level at 20 mg/kg, po administered 15 mins prior to glucose challenge measured after 90 mins of glucose loading by glucose oxidase-peroxidase colorimetric method; format: functional
In short: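 n2-STZ model: STZ 100 mg/kg in fresh 0.1 M citrate pH 4.5 given i.p. to 2-day-old pups (6–8 g), weaned for 4 weeks. Diabetic rats had fasting glucose >140 mg/dl and >200 mg/dl 2 h after oral glucose. Overnight-fasted groups of six got a 1% CMC suspension p.o. 15 min before glucose 2 g/kg p.o. GOD-POD at 505 nm before and at 90 min; reduction set against the control rise.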

Rattus norvegicus [2] = experiment: Antidiabetic activity in normal Wistar albino rat assessed as inhibition of rise of blood glucose level at 20 mg/kg, po administered 15 mins prior to glucose challenge measured after 90 mins of glucose loading by glucose oxidase-peroxidase colorimetric method; format: functional
In short: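 Wistar albino rats of either sex (160–200 g), fasted overnight, in groups of six. Dosed p.o. at 10 ml/kg, suspended in 1% CMC in distilled water; vehicle controls. Glucose 2 g/kg p.o. given 15 min after dosing. Retro-orbital blood taken just before and 90 min after glucose; glucose read by GOD-POD quinoneimine at 505 nm. Percent reduction taken against the control rise, set as 100%.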

| Compound | inhibition in vivo at 20 mg/kg (Rattus norvegicus [1]) | inhibition in vivo at 20 mg/kg (Rattus norvegicus [2]) |
| --- | --- | --- |
| CCCNC(=O)NS(=O)(=O)c1ccc(-n2nc(-c3ccc(C)cc3)ccc2=O)cc1 | 109% | 80.5% |
| Cc1ccc(-c2ccc(=O)n(-c3ccc(S(=O)(=O)NC(=O)NC4CCCCC4)cc3)n2)cc1 | 110% | 79.9% |
| CCCCNC(=O)NS(=O)(=O)c1ccc(-n2nc(-c3ccccc3)ccc2=O)cc1 | 111% | 67.4% |
| O=C(NC1CCCCC1)NS(=O)(=O)c1ccc(-n2nc(-c3ccc(Cl)cc3)ccc2=O)cc1 | 114% | 59% |
| CCCNC(=O)NS(=O)(=O)c1ccc(-n2nc(-c3ccc(Cl)cc3)ccc2=O)cc1 | 122% | 74.3% |
| O=C(NCc1ccccc1)NS(=O)(=O)c1ccc(-n2nc(-c3ccc(Cl)cc3)ccc2=O)cc1 | 111% | 61.6% |
| CCCCNC(=O)NS(=O)(=O)c1ccc(-n2nc(-c3ccc(OC)cc3)ccc2=O)cc1 | 25.6% | 43.7% |
| CCCCNC(=O)NS(=O)(=O)c1ccc(-n2nc(-c3ccc(C)cc3)ccc2=O)cc1 | 109% | 86.6% |
| O=C(NC1CCCCC1)NS(=O)(=O)c1ccc(-n2nc(-c3ccccc3)ccc2=O)cc1 | 86.2% | 52.1% |
| CCCCNC(=O)NS(=O)(=O)c1ccc(-n2nc(-c3ccc(Cl)cc3)ccc2=O)cc1 | 100% | 66% |
| Cc1cc(-c2ccc(=O)n(-c3ccc(S(=O)(=O)NC(=O)NC4CCCCC4)cc3)n2)ccc1Cl | 55.2% | 62.1% |
| Cc1ccc(-c2ccc(=O)n(-c3ccc(S(=O)(=O)NC(=O)NCc4ccccc4)cc3)n2)cc1 | 119% | 64.9% |
| CCCNC(=O)NS(=O)(=O)c1ccc(-n2nc(-c3ccccc3)ccc2=O)cc1 | 125% | 77.2% |
| Cc1ccc(S(=O)(=O)NC(=O)NN2CC3CCCC3C2)cc1 (stereo not drawn) [GLICLAZIDE] | 107% | 135% |
